A selection: hits, their analogues and other compounds. The true share with any hit is near 2.3%.
TAAR1 ag: agonists of human TAAR1; activation, % at 3 µM; CHO RD-HGA16 TAAR1, Fluo-8 calcium fluorescence; vehicle wells 0%, saturating PEA agonist 100%; 360,000 tested, 0.99% active; AID 624467; Q96RJ0;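 active means activation above the mean activation of all test compounds in the run plus 3 SD, cut at about 38% in these data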
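Repeats: no replicates (n 1) | Material: CHO-derived RD-HGA16 cells with stable Gα16 and human TAAR1 | Technique: Kinetic Fluo-8 calcium fluorescence | Schedule: 17-24 h seeding, 75 min 37 °C dye, 30 min RT | Evaluation: % activation from peak over basal fluorescence ratio, DMSO-to-PEA scaled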
V1R ag counter: V1a receptor agonism, counter-screen for OXTR agonists; P37288; CHO-V1R cells, Fluo-8 calcium fluorescence, agonist mode; 0% DMSO, 100% 3 nM vasopressin; activation, % at 3 µM; 320,000 tested, 0.25% active;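 active means activation above the mean activation of all tested compounds plus 3 SD, per screening run, cut at about 20% in these data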;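 further: signal is peak over basal fluorescence ratio across a 100 second FLIPR read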
OXTR agonist: activates the human oxytocin receptor; P30559; CHO-OTR cells, Fluo-8 calcium fluorescence; normalized: DMSO 0%, oxytocin 100%; activation, % at 3 µM; 320,000 tested, 0.32% active; AID 2435;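 active means activation above the mean of all tested compounds plus 3 SD, cutoff set per screening run, cut at about 20% in these data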;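 further: peak over basal fluorescence ratio from a 100 s FLIPR kinetic read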
Target sequence (P30559 whole entry, looked up): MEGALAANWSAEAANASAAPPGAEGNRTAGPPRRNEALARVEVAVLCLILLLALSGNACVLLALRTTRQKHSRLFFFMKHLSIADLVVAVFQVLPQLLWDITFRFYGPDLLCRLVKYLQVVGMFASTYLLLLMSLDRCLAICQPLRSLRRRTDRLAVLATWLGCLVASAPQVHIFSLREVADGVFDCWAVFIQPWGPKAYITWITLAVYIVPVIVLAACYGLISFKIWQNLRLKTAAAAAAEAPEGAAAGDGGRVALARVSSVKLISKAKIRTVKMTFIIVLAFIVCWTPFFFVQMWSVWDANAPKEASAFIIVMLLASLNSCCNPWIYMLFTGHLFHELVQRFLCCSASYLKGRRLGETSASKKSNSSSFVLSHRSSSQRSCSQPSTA
TAAR1 antag: antagonists of human TAAR1; Q96RJ0; CHO RD-HGA16 TAAR1, Fluo-8 calcium fluorescence, antagonist; inhibition, % at 3 µM; 360,000 tested, 1.5% active; AID 624466;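 active means inhibition above a per-plate cutoff, the mean inhibition of test compounds on that plate plus 3 SD, cut at about 49% in these data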;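 further: 0% = DMSO plus EC80 beta-PEA response and 100% = DMSO alone without agonist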
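Test system – hTAAR1-expressing CHO RD-HGA16 cells, Gα16-coupled · Also added – β-PEA at EC80 concentration, post-compound challenge · Compound – 3 µM, single point · Incubation – dye loading 75 min at 37 °C, then 30 min room temperature · Measured by – Fluo-8 intracellular calcium dye fluorescence, real-time kinetic reads · Benchmarks – vehicle and agonist controls · Replicates – singlicate, one well per test compound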
OXTR potentiate: potentiates the human oxytocin receptor response | CHO-OTR cells, Fluo-8 calcium fluorescence, potentiator mode; 0% = oxytocin EC15, 100% = EC100 | activation, % at 3 µM | 320,000 tested, 0.061% active | AID 2445;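 active means activation above that plate's cutoff, the mean activation of tested compounds plus 3 SD, cut at about 6.6% in these data, passing the limit was not always enough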;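 further: 100% uses oxytocin at 75 nM as the full agonist control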
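Assay system: CHO cell line stably expressing human OTR. Reagent: EC15 oxytocin agonist. Dosing: single dose, 3.0 µM nominal final compound concentration. Timing: compound 6 min at room temperature before oxytocin, 100 s read. Signal: kinetic Fluo-8 calcium fluorescence. Controls: oxytocin EC15 low and EC100 high.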
An asterisk follows results filed as active; x = not tested or not shown; ! = not confirmed by another sample.

SMILES	TAAR1 ag	V1R ag counter	OXTR agonist	TAAR1 antag	OXTR potentiate
O=C(O)c1cccc(CN2C(=O)c3ccccc3C2=O)c1	1	0	0	-15	-13
CC(C(=O)N1CCc2ccccc21)N(C)CC(=O)Nc1ccccc1Cl (stereo not drawn)	0	-1	-2	-4	3
O=C(Nc1ccc(-c2nc3ccccc3o2)cc1)c1cccnc1	31	5	7	50*	-5
Cc1cc(C)cc(NC(=O)c2ccc(CSc3nnnn3C)cc2)c1	20	1	-3	66*	-9
O=C1NC[C@H](c2ccccc2)OC(=O)[C@@H](Cc2ccc(F)cc2)CC/C=C/C[C@H]1CC(=O)N(CCO)Cc1ccccc1	30	1	-1	71*	-7
COCc1nnc(NC(=O)CSc2ccc(C)cc2)s1	36	3	0	-5	-3
CC(C)(C)c1ccccc1OCC(=O)Nc1ccccc1C(=O)NCc1cccnc1	14	4	1	58*	-13
Cc1cc(C(F)(F)F)nc(CCNCc2c(C(=O)N3CCCC3)nc3ccccn23)n1	2	1	0	-2	2
Nc1[nH]c(C(=O)c2ccccc2)c(-c2cccc(C(F)(F)F)c2)c1C(=O)c1c[nH]c2ccccc12	3	x	x	-1	x
Cc1cccc(Nc2nc(N)nc(N)c2N=O)c1	45*	x	x	-56	x
CCOC(=O)c1csc(NC(=O)CSc2nnnn2-c2ccc(OCC)cc2)n1	40*	x	x	2	x
COC(=O)C1=C(C)N(CC(C)C)C(=S)NC1c1cccc(F)c1 (stereo not drawn)	-2	x	x	25	x
Cc1ccccc1-c1nnn(Cc2cccc(S(=O)(=O)N3CCOCC3)c2)n1	10	12	13	60*	-12
O=C1[C@H](Cc2ccccc2)NCCCC[C@@H](c2ccc(Cl)cc2)N1Cc1ccccc1	39*	x	x	17	x
Cc1ccc(Oc2cnc3ccccc3n2)cc1	24	0	-1	-9	-7
Cc1cc(C)nc(NC(=O)/C=C/c2ccc3c(c2)OCO3)c1	9	-1	-2	-5	-4
O=C(NCCc1ccccc1)/C(=C\c1cccc([N+](=O)[O-])c1)NC(=O)c1ccco1	37	0	-2	-16	0
Cc1ccc(C2C(C#N)=C(N)SC(N)=C2C#N)cc1	50*	x	x	48	x
O=C(NCCc1cccs1)C12CN(Cc3ccccc3)CC1C(c1cccc([N+](=O)[O-])c1)=NO2 (stereo not drawn)	40*	-1	-1	0	-5
CCOc1ccc(NS(=O)(=O)c2ccc(NC(=O)C3CCCO3)cc2)cc1 (stereo not drawn)	39*	7	7	23	-27
O=C(Nc1ccccc1)N(Cc1ccccc1)C1=NCCS1	40*	1	0	5	-8
COc1ccc(CN2CCC3CC2c2cc(Cl)ccc23)cc1 (stereo not drawn)	8	x	x	-11	x
Cc1ccc(C(O)(c2ccccc2)c2ccccc2C(C)N(C)C)c(C)c1 (stereo not drawn)	41*	1	2	-9	0
Cn1nc(C(C)(C)C)cc1C(=O)NCc1cc(F)cc2c1OCOC2	9	8	10	50*	-16
OC(CNCc1ccc(Cl)cc1)COc1ccccc1 (stereo not drawn)	27	7	9	-3	-16
CC(Oc1ccc(C#N)cc1)C(=O)Nc1ccc(-n2cnnn2)cc1 (stereo not drawn)	44*	x	x	17	x
O=S(=O)(Cc1ccccc1)Nc1ccccc1	0	0	1	-2	-17
CC(=O)C1=C(O)C(=O)N(c2ccccn2)C1c1cccc(F)c1 (stereo not drawn)	0	2	1	-3	-6

Assay outcomes as filed in PubChem BioAssay.
